Only some compounds are listed: those with a hit (about 2% of all), similar ones and a draw of the others.
DENV2 CPE: inhibitors of DENV2 cytopathic effect; DENV2-infected cells, cytopathic effect rescue, plate reader; CPE inhibition, % at 9.99 µM; 350,000 compounds, 1.7% hits; AID 651640; in the data active = CPE inhibition above about 20%, passing the limit was not always enough; tested in BHK-21 cells;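 also: 0% = median of neutral control wells and 100% = median of positive control wells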
CaV13 ICDI inh: Disruptors of the CACNA1D IQ motif to Ca2+-dependent inactivation inhibitor domain association, primary screening, Förster resonance energy transfer in intact living …; HEK cells, CFP/YFP FRET ICDI-IQ, plate reader, 10 min; percent FRET-ratio fall versus neutral wells; inhibition, % at 12.3 µM; 340,000 compounds, 0.098% hits;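 active = mean replicate inhibition of at least 30% and at least 1% of replicates passing that level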;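 also: 0% = median of the neutral control wells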
Casp6 inh: inhibitors of human caspase-6. P55212. purified caspase-6, Z-VEID-R110 cleavage fluorescence. inhibition, % at 12.5 µM. 350,000 compounds, 0.53% hits. AID 686996;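 active = mean inhibition across replicates at least about 35%, with every replicate also reaching that limit, limit read from the data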;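 also: 0% = median of neutral control wells and 100% = no fluorescence left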
Target sequence (P55212 24-179 limits assumed): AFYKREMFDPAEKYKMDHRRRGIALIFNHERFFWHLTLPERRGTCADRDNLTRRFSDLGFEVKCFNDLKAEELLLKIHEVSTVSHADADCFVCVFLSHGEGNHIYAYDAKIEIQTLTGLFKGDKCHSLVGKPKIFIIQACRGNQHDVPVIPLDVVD
Target sequence (P55212 194-293 limits assumed): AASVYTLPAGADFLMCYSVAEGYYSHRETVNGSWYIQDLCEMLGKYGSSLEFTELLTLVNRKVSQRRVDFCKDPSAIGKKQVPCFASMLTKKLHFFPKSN
Xi reactivation: reactivates the inactive X chromosome in mouse fibroblasts | XiGFP mouse fibroblasts, % GFP-positive cells imaging, 3 d; cells co-treated with 5-aza-dC sensitizer; scaled so ellipticine positive control = 100% | activation, % at 7.58 µM | 360,000 compounds, 0.055% hits | AID 743238;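 active = mean normalized replicate activation at least 10% and every replicate at or above 10%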;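 also: 0% = median of on-plate neutral control wells and 100% = ellipticine 6 µM median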
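assay system = SV40-immortalized XiGFP fibroblast cells, line 68-5-11 | buffer or medium = DMEM plus 5-aza-dC sensitizer | doses = single-point pinned compound dosing | times = 3-day compound exposure, then 15 min fixation at room temperature | benchmarks = positive control ellipticine, 6 µM final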
FN deposition inh: fibronectin deposition inhibition; 350,000 compounds, 0.086% hits; inhibition, % at 12.6 µM; AH1F fibroblasts, Alexa488-fibronectin deposition fluorescence, overnight;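 active = mean inhibition across replicates of 30% or more, regardless of how many single replicates reach that level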;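 also: positive control wells lacked labelled fibronectin entirely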
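Material: AH1F fibroblast monolayer depositing Alexa488-labelled fibronectin into matrix / Amount: 10000 AH1F cells per well / Signal: fluorescence 485/525 nm / Medium: DMEM, 2% serum / Compound: single dose, pinned / Incubation: 1 h cell adhesion before compound, then overnight fibronectin incubation / Reagent: Alexa488-FN, 24 nM final / Read-out: inhibition of fibronectin deposition signal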
Active calls of the source: *; ! = not confirmed by another sample.

For CC(=O)N1[C@H](CO)[C@H](c2ccc(-c3ccc(C#N)cc3)cc2)C12CN(C(=O)C1CC1)C2 the results were DENV2 CPE 62*, Casp6 inh 1, Xi reactivation 0 and FN deposition inh -2.
`CCN(CC)CCNc1nc(-c2ccc(OC)cc2)c(-c2ccc(OC)cc2)s1` gave DENV2 CPE 0, CaV13 ICDI inh 0, Casp6 inh 1, Xi reactivation 1 and FN deposition inh -3.
For CO[C@H]1CN(C)C(=O)c2ccc(NS(=O)(=O)c3ccccc3)cc2OC[C@@H](C)N(Cc2ccccn2)C[C@H]1C the results were DENV2 CPE 7, Casp6 inh -2, Xi reactivation 0 and FN deposition inh 2.
For CCc1ccccc1OCC(=O)Nc1ccc(N2CCCC2)cc1C the results were DENV2 CPE 6, CaV13 ICDI inh -6, Casp6 inh -44, Xi reactivation 37* and FN deposition inh -5.
For Cc1cccc(C)c1NC(=O)C(C1CC1)n1c(=O)c(-c2ccccc2)nc2ccccc21 (stereo not drawn) the results were DENV2 CPE -2, CaV13 ICDI inh -8, Casp6 inh 2, Xi reactivation 0 and FN deposition inh -10.
C[C@H](CO)N1C[C@H](C)[C@H](CN(C)CC2CCCCC2)Oc2ccc(NC(=O)NC3CCCCC3)cc2C1=O was read as DENV2 CPE 29*, Casp6 inh 1 and Xi reactivation 0.
`COc1cccc(-c2ccc3c(c2)[C@H]2[C@H](CCN2C(=O)c2ccccc2F)[C@@H](CO)N3C)c1` gave DENV2 CPE -5, Xi reactivation 0 and FN deposition inh -10.
Cc1cc(C)c(OCCCNC2CCCC2)c(Br)c1 was read as DENV2 CPE 28*, CaV13 ICDI inh -21, Casp6 inh -4, Xi reactivation 0 and FN deposition inh 0.
CNC[C@@H]1Oc2ccc(NC(=O)Nc3c(C)noc3C)cc2C(=O)N([C@@H](C)CO)C[C@H]1C was read as DENV2 CPE inconclusive, Casp6 inh -3, Xi reactivation 0 and FN deposition inh -4.
Screening CCCNC(=O)N[C@@H]1CC[C@H](CCn2cc(C3CCCC3)nn2)O[C@H]1CO returned DENV2 CPE 6, Casp6 inh -3, Xi reactivation 0 and FN deposition inh 0.
For CC(=O)Nc1ccc(C(=O)OCC(=O)N2CCCC2=O)cc1 the results were DENV2 CPE inconclusive, CaV13 ICDI inh -16, Casp6 inh -1, Xi reactivation 0 and FN deposition inh 7.
`C[C@H](NC(=O)C[C@@H]1CC[C@@H]2[C@H](COC[C@H](O)CN2C(=O)Nc2ccccc2)O1)c1ccccc1` gave DENV2 CPE 34*, Casp6 inh 0, Xi reactivation 0 and FN deposition inh 3.
Screening COc1ccc(CN(C)C[C@@H]2OCCCC[C@H](C)Oc3ccc(NS(=O)(=O)c4ccc(F)cc4)cc3C(=O)N([C@@H](C)CO)C[C@H]2C)cc1 returned DENV2 CPE 59*, Casp6 inh 1, Xi reactivation 0 and FN deposition inh 1.
`CCCCCCCCN1C(=O)[C@H](CC(=O)NCCCC)C[C@@]2(C(=O)OCC)CCCC=C12` gave DENV2 CPE -2, CaV13 ICDI inh -4, Casp6 inh 2, Xi reactivation 0 and FN deposition inh 16.
CCS(=O)(=O)N1CC(=O)N2[C@H](C1)[C@@H](c1ccc(C#CCC3CCCC3)cc1)[C@@H]2CO was read as DENV2 CPE 0, Casp6 inh 1 and Xi reactivation 0.
CCC(=O)Nc1ccc2c(c1)C(=O)N(C)[C@H]1CC[C@@H](CC(=O)NC3Cc4ccccc4C3)O[C@H]1CO2 was read as DENV2 CPE -2, Casp6 inh 0, Xi reactivation 0 and FN deposition inh -6.
For CO[C@@H]1CN(C)C(=O)c2ccc(NC(=O)c3nc4ccccc4s3)cc2OC[C@@H](C)N(Cc2cncnc2)C[C@@H]1C the results were Xi reactivation 0 and FN deposition inh 4.
`NC(=O)c1cc2ccc(O)cc2oc1=Nc1ccccc1` gave CaV13 ICDI inh 26.
For COc1ccc2c3c([nH]c2c1)[C@@H](CO)N(C(=O)c1ccc(F)cc1)CC31CN(S(=O)(=O)c2cccs2)C1 the results were DENV2 CPE 1, Casp6 inh 1 and Xi reactivation 0.
`Cc1ccc(S(=O)(=O)N2C3CCCCC3O[C@H]2CC(=O)c2cccs2)cc1` (stereo partly drawn) gave DENV2 CPE 48*, CaV13 ICDI inh -16, Casp6 inh -1, Xi reactivation 0 and FN deposition inh 3.
COc1cccc(S(=O)(=O)N(C)C[C@H]2Oc3cc(C4=CCCC4)ccc3S(=O)(=O)N([C@H](C)CO)C[C@H]2C)c1 was read as DENV2 CPE -5, Casp6 inh 2, Xi reactivation 0 and FN deposition inh -6.
`Cn1c(=O)c(NC2CCCCC2)c2c3c(cccc31)C(=O)c1ccccc1-2` gave DENV2 CPE -7, CaV13 ICDI inh -13, Xi reactivation 116* and FN deposition inh -14.
Screening N#CC(C#N)=C1C=CC=CN1/C(=C\c1ccccc1Cl)C(=O)c1ccccc1 returned CaV13 ICDI inh -3, Xi reactivation 2 and FN deposition inh 10.
For CC1CCCN(CCOc2cccc(Oc3ccccc3)c2)C1 (stereo not drawn) the results were DENV2 CPE 53*, CaV13 ICDI inh -18, Casp6 inh -4, Xi reactivation 0 and FN deposition inh 2.
Cc1ccc(N2C(=O)Cc3ccccc3C2=O)cc1 was read as DENV2 CPE 9, CaV13 ICDI inh -3, Casp6 inh 50*, Xi reactivation 0 and FN deposition inh -6.
Screening C[C@H]1CN(C)C(=O)c2cc(N(C)C)ccc2O[C@H]1CN(C)C returned Xi reactivation 0 and FN deposition inh 7.
Screening O=C(O)c1cccc(N2C(=O)C3CC=C(Cl)CC3C2=O)c1 (stereo not drawn) returned DENV2 CPE 0, CaV13 ICDI inh -2, Casp6 inh 67*, Xi reactivation 0 and FN deposition inh -1.
For CO[C@@H]1CN(C)C(=O)c2ccc(NC(=O)Nc3cccc(F)c3)cc2OC[C@@H](C)N(C(C)=O)C[C@H]1C the results were DENV2 CPE 109*, Xi reactivation 0 and FN deposition inh -8.
For CC(C)(C)OC(=O)CN1C(=O)NC(Cc2c[nH]c3ccccc23)C1=O (stereo not drawn) the results were DENV2 CPE 12, CaV13 ICDI inh -4, Casp6 inh -2, Xi reactivation 0 and FN deposition inh 5.
